According to ChEMBL document CHEMBL3244186, “Synthesis and evaluation of the thiosemicarbazone, dithiocarbazonate, and 2'-pyrazinylhydrazone of pyrazinecarboxaldehyde as agents for the treatment of iron overload” (J Med Chem, 1979):
Each block holds one compound with its values, some of them ahead of it.

Assays:
Mus musculus [1] = test: Iron chelating activity in iron-overloaded BDF1 mouse assessed as iron level in heart at 100 mg/kg, ip treated from day 8 to 13 after erythrocyte suspension injection on day 1, 3 and 5 by atomic absorption spectroscopic analysis; format: functional; settings: route intraperitoneal
How it was run: (§1)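 Iron-loaded male BDF1 mice (10 per group) given ip drug in EtOH/Tween 80/saline vehicle daily on days 8-13. On day 15, under Et2O, mice were exsanguinated. Organs were washed, frozen, thawed, weighed and homogenized in 0.014 M NaCl made with iron-free water; supernatant iron was measured by AAS, as μg/mouse. Mean ± SD; t test versus iron-loaded vehicle control.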

[2] = Iron chelating activity assessed as removal of iron from ferritin after 20 hrs by atomic absorption spectrophotometric analysis; format: physicochemical
How it was run: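 Ferritin holding 1.34 mg total Fe was dialyzed at room temperature against 25.0 mL of 1.00 mM ligand solution. Iron in the dialysate was measured by atomic absorption spectroscopy at 20 h.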

[3] = Iron chelating activity assessed as removal of [59]-Fe from [59]-Fe-labeled transferrin at 1 mM measured per hr by spectrometric analysis; format: physicochemical; settings: 1000 µM
How it was run: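 About 10^6 cpm of 59Fe-labeled transferrin in 1.0 mL of 0.1 M Hepes (pH 7.00), inside a dialysis sack, dialyzed at room temperature against 25.0 mL of 1.00 mM ligand in the same buffer. Dialysate aliquots of 1.00 mL taken at intervals were gamma-counted (800-1400 keV window). Initial release rates were derived from these counts.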

[4] = Binding affinity to Fe(NO3)3 assessed as stability constant at pH 7.4 after 1 hr; format: physicochemical; settings: pH 7.4, 1 h
How it was run: (§2)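 Continuous-variation (Job) method: iron and ligand solutions diluted after 1 h to 10.00 mL with 50 mM barbital buffer (pH 7.4), all containing 0.100 M KNO3. Visible absorbance at λmax was read at several times to confirm equilibrium. Absorbance was plotted against metal/(metal + ligand) to give the stoichiometry and minimum stability constant.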

Mus musculus [5] = test: Iron chelating activity in iron-overloaded BDF1 mouse assessed as iron level in liver at 100 mg/kg, ip treated from day 8 to 13 after erythrocyte suspension injection on day 1, 3 and 5 by atomic absorption spectroscopic analysis; format: functional; settings: route intraperitoneal; how it was run: as §1
Mus musculus [6] = test: Iron chelating activity in iron-overloaded BDF1 mouse assessed as iron level in heart at 50 mg/kg, ip treated from day 8 to 13 after erythrocyte suspension injection on day 1, 3 and 5 by atomic absorption spectroscopic analysis; format: functional; settings: route intraperitoneal; how it was run: as §1
Mus musculus [7] = test: Iron chelating activity in iron-overloaded BDF1 mouse assessed as iron level in lung at 50 mg/kg, ip treated from day 8 to 13 after erythrocyte suspension injection on day 1, 3 and 5 by atomic absorption spectroscopic analysis; format: functional; settings: route intraperitoneal; how it was run: as §1
Mus musculus [8] = test: Iron chelating activity in iron-overloaded BDF1 mouse assessed as daily urinary iron level at 100 mg/kg, ip treated from day 8 to 13 after erythrocyte suspension injection on day 1, 3 and 5 by atomic absorption spectroscopic analysis; format: functional, Urine; settings: route intraperitoneal
Mus musculus [9] = test: Iron chelating activity in iron-overloaded BDF1 mouse assessed as daily urinary iron level at 50 mg/kg, ip treated from day 8 to 13 after erythrocyte suspension injection on day 1, 3 and 5 by atomic absorption spectroscopic analysis; format: functional, Urine; settings: route intraperitoneal
[10] = Binding affinity to FeSO4 assessed as stability constant at pH 7.4 after 1 hr; format: physicochemical; settings: pH 7.4, 1 h; how it was run: as §2
Mus musculus [11] = test: Iron chelating activity in iron-overloaded BDF1 mouse assessed as transferrin saturation at 50 mg/kg, ip treated from day 8 to 13 after erythrocyte suspension injection on day 1, 3 and 5 relative to control; format: functional; settings: route intraperitoneal
How it was run: (§3)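 Iron-loaded male BDF1 mice (10 per group) received ip drug daily on days 8-13, with non-loaded and iron-loaded vehicle-treated control groups. On day 15, blood collected by cardiac puncture under Et2O was pooled per group. Percent transferrin saturation was measured with a standard hematologic kit.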

Mus musculus [12] = test: Iron chelating activity in iron-overloaded BDF1 mouse assessed as iron level in liver at 50 mg/kg, ip treated from day 8 to 13 after erythrocyte suspension injection on day 1, 3 and 5 by atomic absorption spectroscopic analysis; format: functional; settings: route intraperitoneal; how it was run: as §1
Mus musculus [13] = test: Iron chelating activity in iron-overloaded BDF1 mouse assessed as iron level in lung at 100 mg/kg, ip treated from day 8 to 13 after erythrocyte suspension injection on day 1, 3 and 5 by atomic absorption spectroscopic analysis; format: functional; settings: route intraperitoneal; how it was run: as §1
Mus musculus [14] = test: Iron chelating activity in iron-overloaded BDF1 mouse assessed as transferrin saturation at 100 mg/kg, ip treated from day 8 to 13 after erythrocyte suspension injection on day 1, 3 and 5 relative to control; format: functional; settings: route intraperitoneal; how it was run: as §3
Mus musculus [15] = test: Iron chelating activity in iron-overloaded BDF1 mouse assessed as iron level in spleen at 50 mg/kg, ip treated from day 8 to 13 after erythrocyte suspension injection on day 1, 3 and 5 by atomic absorption spectroscopic analysis; format: functional; settings: route intraperitoneal; how it was run: as §1
Mus musculus [16] = test: Iron chelating activity in iron-overloaded BDF1 mouse assessed as iron level in spleen at 100 mg/kg, ip treated from day 8 to 13 after erythrocyte suspension injection on day 1, 3 and 5 by atomic absorption spectroscopic analysis; format: functional; settings: route intraperitoneal; how it was run: as §1
Mus musculus [17] = test: Iron chelating activity in iron-overloaded BDF1 mouse assessed as iron level in spleen at 125 mg/kg, ip treated from day 8 to 13 after erythrocyte suspension injection on day 1, 3 and 5 by atomic absorption spectroscopic analysis; format: functional; settings: route intraperitoneal; how it was run: as §1
Mus musculus [18] = test: Iron chelating activity in iron-overloaded BDF1 mouse assessed as iron level in lung at 125 mg/kg, ip treated from day 8 to 13 after erythrocyte suspension injection on day 1, 3 and 5 by atomic absorption spectroscopic analysis; format: functional; settings: route intraperitoneal; how it was run: as §1
Mus musculus [19] = test: Iron chelating activity in iron-overloaded BDF1 mouse assessed as daily urinary iron level at 125 mg/kg, ip treated from day 8 to 13 after erythrocyte suspension injection on day 1, 3 and 5 by atomic absorption spectroscopic analysis; format: functional, Urine; settings: route intraperitoneal
Mus musculus [20] = test: Iron chelating activity in iron-overloaded BDF1 mouse assessed as iron level in liver at 125 mg/kg, ip treated from day 8 to 13 after erythrocyte suspension injection on day 1, 3 and 5 by atomic absorption spectroscopic analysis; format: functional; settings: route intraperitoneal; how it was run: as §1
[21] = Binding affinity to Fe(NO3)3 assessed as stability constant; format: physicochemical
How it was run: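 Minimum stability constant and stoichiometry were found by continuous variation (Job plot). Metal and ligand solutions stood 1 h and were then diluted with 50 mM barbital buffer (pH 7.4) containing 0.100 M KNO3. Visible absorbance at λmax was read at several times to confirm equilibrium. Absorbance was plotted against metal/(metal + ligand).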

Mus musculus [22] = test: Iron chelating activity in iron-overloaded BDF1 mouse assessed as iron level in heart at 125 mg/kg, ip treated from day 8 to 13 after erythrocyte suspension injection on day 1, 3 and 5 by atomic absorption spectroscopic analysis; format: functional; settings: route intraperitoneal; how it was run: as §1
Mus musculus [23] = test: Iron chelating activity in iron-overloaded BDF1 mouse assessed as transferrin saturation at 125 mg/kg, ip treated from day 8 to 13 after erythrocyte suspension injection on day 1, 3 and 5 relative to control; format: functional; settings: route intraperitoneal; how it was run: as §3

Activity [2]: < 1 µM
Activity [3]: 0.1%
Activity [4]: > 27
Activity [10]: 16.4
Structure (SMILES): C(=N\Nc1cnccn1)/c1cnccn1
Activity (Mus musculus [1]): 7.6 µg
Activity (Mus musculus [5]): 164 µg
Activity (Mus musculus [6]): 7.4 µg
Activity (Mus musculus [7]): 14.6 µg
Activity (Mus musculus [8]): 4.9 µg
Activity (Mus musculus [9]): 3.4 µg
Activity (Mus musculus [11]): 44%
Activity (Mus musculus [12]): 174 µg
Activity (Mus musculus [13]): 12.8 µg
Activity (Mus musculus [14]): 38%
Activity (Mus musculus [15]): 16.4 µg
Activity (Mus musculus [16]): 14.9 µg

Activity [2]: 25.2 µM
Activity [3]: 1%
Activity [21]: 30.6
Structure (SMILES): CC(=O)N(O)CCCCCNC(=O)CCC(=O)N(O)CCCCCNC(=O)CCC(=O)N(O)CCCCCN [DEFEROXAMINE]
Activity (Mus musculus [17]): 19.2 µg
Activity (Mus musculus [18]): 16.4 µg
Activity (Mus musculus [19]): 3 µg
Activity (Mus musculus [20]): 132 µg
Activity (Mus musculus [22]): 9.4 µg
Activity (Mus musculus [23]): 75%

Structure (SMILES): O=c1cccccc1O [TROPOLONE]
Activity [2]: 4.1 µM
Activity [3]: 19.7%
Activity [21]: 10.5
